Measurements published in publication PMC5503496 (Drug Design, Development and Therapy, 2017).
“Also recorded” adds a separate entry of the source.

How the values were obtained:
mushroom tyrosinase = mushroom tyrosinase (Agaricus bisporus, UniProt C7FF04); assay: Kinetic analysis of the inhibition of tyrosinase; type: biochemical; conditions: Lineweaver-Burk plots, L-DOPA
[1] = system: melanin contents in zebrafish embryos; assay: Determination of melanin contents in zebrafish; type: in vivo, zebrafish (Danio rerio); conditions: 50 µM, 72 hpf
[2] = system: pigmentation of zebrafish; assay: In vivo depigmentation assay in zebrafish; design: species or system zebrafish (Danio rerio); conditions: zebrafish embryos, 50 µM, 9 to 72 hpf
Outline: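 Synchronized embryos from wild-type adults (kept at 28.5°C, 14 h light/10 h dark) were placed 2–3 per well in E3 medium (NaCl 5 mM, KCl 0.17 mM, CaCl2 0.33 mM, MgSO4 0.33 mM). […] Dechorionated embryos were anesthetized with MS-222, mounted in 1% methyl cellulose and photographed by stereomicroscope. Pigmentation was quantified by pixel measurement.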

mushroom tyrosinase, sequence (C7FF04 1-392 limits assumed): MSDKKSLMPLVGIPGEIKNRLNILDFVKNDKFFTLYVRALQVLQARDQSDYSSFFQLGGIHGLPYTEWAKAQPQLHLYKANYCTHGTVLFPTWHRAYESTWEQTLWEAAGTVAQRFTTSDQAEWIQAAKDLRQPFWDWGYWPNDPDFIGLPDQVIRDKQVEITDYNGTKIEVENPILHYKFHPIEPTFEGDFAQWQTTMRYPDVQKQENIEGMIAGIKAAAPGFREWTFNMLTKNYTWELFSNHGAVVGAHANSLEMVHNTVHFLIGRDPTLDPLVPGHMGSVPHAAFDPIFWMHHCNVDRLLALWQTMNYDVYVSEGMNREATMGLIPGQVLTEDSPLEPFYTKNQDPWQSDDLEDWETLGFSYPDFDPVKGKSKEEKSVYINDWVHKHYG

Cc1ccc(C(C)C)cc1NC(=O)COC(=O)c1ccc(O)cc1O [4c, 2-[2-methyl-5-(propan-2-yl)anilino]-2-oxoethyl 2,4-dihydroxybenzoate]
Inhibition type (mushroom tyrosinase): non-competitive inhibition; also recorded: non-competitively

O=c1cc(CO)occ1O [Kojic acid]
melanin contents [1]: only slightly reduced the melanin contents | pigmentation level (decreased to) [2]: 24.2%

Cc1ccc(C(C)C)cc1NC(=O)COC(=O)/C=C/c1ccccc1 [6a, 2-[2-methyl-5-(propan-2-yl)anilino]-2-oxoethyl (2E)-3-phenylprop-2-enoate]
Inhibition type (mushroom tyrosinase): mixed-type inhibition

Cc1ccc(C(C)C)cc1NC(=O)COC(=O)/C=C/c1ccccc1O [6b, 2-[2-methyl-5-(propan-2-yl)anilino]-2-oxoethyl (2E)-3-(2-hydroxyphenyl)prop-2-enoate]
Inhibition type (mushroom tyrosinase): mixed-type inhibition
